Active and inactive are the calls of the source.
Assays:
[1] = Cmax in CD-1 mouse at 10 mg/kg,po and measured at 1 hrs by LC-MS/MS analysis; format: ADME, organism-based; parameters: dose 10 mg/kg, time 1 hrs, route po; settings: in vivo
Outline: (§1)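 Female CD1 mice given double ester/carbamate prodrug by oral gavage. Plasma levels of both prodrug and released parent acid followed over time to give Cmax, t1/2, AUCinf and %F.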

[2] = Half life in CD-1 mouse at 10 mg/kg,po and measured upto 24 hrs by LC-MS/MS analysis; format: ADME, organism-based; settings: in vivo; outline: as §1
[3] = Oral bioavailability in CD-1 mouse at 10 mg/kg and measured upto 24 hrs by LC-MS/MS analysis; format: ADME, organism-based; settings: in vivo; outline: as §1
[4] = AUC (0 to infinity) in CD-1 mouse at 10 mg/kg,po and measured upto 24 hrs by LC-MS/MS analysis; format: ADME, organism-based; parameters: time < 24 hrs, dose 10 mg/kg, route po; settings: in vivo; outline: as §1
[5] = Prodrug conversion in CD-1 mouse plasma assessed as Cmax of 4-(4-(piperidin-4-yl)phenyl)-7-(4-(trifluoromethyl)phenyl)-2-naphthoic acid at 10 mg/kg,po and measured upto 24 hrs by LC-MS/MS analysis; format: ADME, organism-based; parameters: dose 10 mg/kg, time < 24 hrs, route po; settings: in vivo; outline: as §1
[6] = Prodrug conversion in CD-1 mouse plasma assessed as Tmax of 4-(4-(piperidin-4-yl)phenyl)-7-(4-(trifluoromethyl)phenyl)-2-naphthoic acid at 10 mg/kg,po and measured upto 24 hrs by LC-MS/MS analysis; format: ADME, organism-based; settings: in vivo
Outline: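 Double prodrug of the active acid given by oral gavage to female CD1 mice. Plasma levels of prodrug and released active drug followed over time to establish the conversion course. Peak time read for the active drug.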

[7] = Prodrug conversion in CD-1 mouse plasma assessed as AUC (0 to infinity) of 4-(4-(piperidin-4-yl)phenyl)-7-(4-(trifluoromethyl)phenyl)-2-naphthoic acid at 10 mg/kg,po and measured upto 24 hrs by LC-MS/MS analysis; format: ADME, organism-based; parameters: time < 24 hrs, dose 10 mg/kg, route po; settings: in vivo; outline: as §1
[8] = system: Mus musculus; test: Antiallodynic activity in CCI surgery neuropathic pain Hsd:ICR mouse model assessed as reversal of mechano-allodynia by measuring paw withdrawal threshold at 10 micromol/kg,po and measured upto 6 hrs by von frey test; format: functional, organism-based; settings: dose 10.0 µmol/kg
Outline: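 CCI neuropathic pain in adult male CD-1 mice. Single oral gavage dose of 10 μmol/kg on day 7 post-surgery. Vehicle 5% DMSO + 10% (Kolliphor HS 15:DMSO 5:95) in 0.5% methylcellulose, 0.2 mL. Von Frey paw withdrawal threshold on both hindpaws. Mean ± SD; two-way ANOVA with Dunnett's test.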

[9] = system: Mus musculus; test: Antiallodynic activity in CCI surgery neuropathic pain Hsd:ICR mouse model assessed as reversal of mechano-allodynia by measuring paw withdrawal threshold at 10 micromol/kg,ip and measured upto 5 days by von frey test; format: functional, organism-based; settings: dose 10.0 µmol/kg, time <= 5.0 day
Outline: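 CCI neuropathic pain in adult male Hsd:ICR (CD-1) mice (20–30 g). Single i.p. injection on day 7 after sciatic nerve constriction, at peak pain. Vehicle 10% (Kolliphor HS 15:DMSO 5:95) in saline, 0.2 mL. Paw withdrawal threshold by von Frey filaments on ipsilateral and contralateral hindpaws. Mean ± SD; two-way ANOVA with Dunnett's test versus day 0 and day 7.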

- Cmax [1]: 2000 ng/mL
- t1/2 [2]: 1.45 h
- bioavailability [3]: 6.9%
- AUC(0-inf) [4]: 1780 ng·h/mL
- Cmax [5]: 33 ng/mL
- Tmax [6]: 7 h
- AUC [7]: 515 ng·h/mL
Compound: CCOC(=O)N1CCC(c2ccc(-c3cc(C(=O)OCC(=O)N(C)C)cc4cc(-c5ccc(C(F)(F)F)cc5)ccc34)cc2)CC1
- Activity [8]: Active
- Activity [9]: Active
